Measurements: ChEMBL document CHEMBL1135409, “Structure-activity relationships of a novel class of endothelin-A receptor antagonists and discovery of potent and selective receptor antagonist, 2-(benzo[1,3]dioxol-5-yl)-6-isopropyloxy-4-(4-methoxyphenyl)-2H-chromene-3-carboxylic acid (S-1255). 1. Study on structure-activity relationships and …” (J Med Chem, 2002)

Assays:
Endothelin-1 receptor [1] = molecular target: T1, Endothelin-1 receptor (Rattus norvegicus, UniProt P26684); assay: Binding affinity for endothelin A receptor by inhibition of [125I]ET1 binding in rat aorta smooth muscle cells; type: tissue-based
T1 sequence (P26684 whole entry): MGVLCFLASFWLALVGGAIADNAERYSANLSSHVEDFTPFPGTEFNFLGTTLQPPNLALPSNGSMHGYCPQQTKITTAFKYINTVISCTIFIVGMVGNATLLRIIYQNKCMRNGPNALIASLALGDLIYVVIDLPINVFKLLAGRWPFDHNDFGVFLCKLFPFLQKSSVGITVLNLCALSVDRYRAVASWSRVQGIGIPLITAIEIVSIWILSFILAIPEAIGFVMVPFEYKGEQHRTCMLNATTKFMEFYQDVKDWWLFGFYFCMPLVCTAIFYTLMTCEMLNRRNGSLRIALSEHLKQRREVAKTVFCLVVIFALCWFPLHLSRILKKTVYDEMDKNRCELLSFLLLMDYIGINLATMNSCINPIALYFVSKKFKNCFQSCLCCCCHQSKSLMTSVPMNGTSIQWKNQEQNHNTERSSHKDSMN

[2] = Ratio of inhibitory concentrations at ET-B receptor relative to that of ET-A receptor
[3] = molecular target: T2, Endothelin receptor type B (Sus scrofa, UniProt P35463); assay: Binding affinity to endothelin B receptor measured by inhibition of [125I]ET-3 binding recombinant pig ET-B receptor expressed in COS-7 cells; type: cell-based
T2 sequence (P35463 whole entry): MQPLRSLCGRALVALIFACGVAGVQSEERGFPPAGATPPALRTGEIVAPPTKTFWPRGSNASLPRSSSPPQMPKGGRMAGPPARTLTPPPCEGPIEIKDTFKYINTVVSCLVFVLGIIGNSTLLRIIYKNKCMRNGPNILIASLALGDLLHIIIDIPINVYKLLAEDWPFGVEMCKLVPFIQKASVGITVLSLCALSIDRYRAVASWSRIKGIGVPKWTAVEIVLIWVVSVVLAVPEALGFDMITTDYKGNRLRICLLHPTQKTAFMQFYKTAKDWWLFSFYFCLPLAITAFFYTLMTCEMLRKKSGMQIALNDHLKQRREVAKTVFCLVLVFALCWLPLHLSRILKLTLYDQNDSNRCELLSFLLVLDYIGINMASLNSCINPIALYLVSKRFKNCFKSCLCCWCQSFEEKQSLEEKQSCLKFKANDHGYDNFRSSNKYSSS
How it was run: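 COS cells transfected with porcine ETB cDNA, in Hank's solution with 20 mM HEPES and protease inhibitors. Stopped by filtration on GF/C filters presoaked in 1% polyethylenimine, washed with 50 mM Tris-HCl pH 7.4, then counted. Nonspecific binding taken with 0.1 μM ET-3.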

Endothelin-1 receptor [4] = molecular target: T3, Endothelin-1 receptor (Homo sapiens, UniProt P25101); assay: Binding affinity at human Endothelin A receptor
T3 sequence (P25101 whole entry): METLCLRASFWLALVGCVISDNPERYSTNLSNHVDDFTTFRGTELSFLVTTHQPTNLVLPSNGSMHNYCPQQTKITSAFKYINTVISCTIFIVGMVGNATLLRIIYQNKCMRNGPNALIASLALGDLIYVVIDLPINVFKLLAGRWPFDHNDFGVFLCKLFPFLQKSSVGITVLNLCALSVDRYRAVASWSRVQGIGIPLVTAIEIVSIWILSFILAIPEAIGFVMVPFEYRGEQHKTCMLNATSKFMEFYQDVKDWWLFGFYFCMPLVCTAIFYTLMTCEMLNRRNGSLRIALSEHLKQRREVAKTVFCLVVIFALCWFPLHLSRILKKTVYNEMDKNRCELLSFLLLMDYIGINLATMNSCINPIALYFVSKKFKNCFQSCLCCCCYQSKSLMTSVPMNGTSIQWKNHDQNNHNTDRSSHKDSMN
How it was run: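 Membranes from CHO cells expressing human ETA receptor were incubated with [125I]ET-1 and the test compound at various concentrations for 60 min at 37 °C. Buffer was Hank's solution with 20 mM HEPES and protease inhibitors. Bound ligand was collected on PEI-presoaked glass-fibre filters and washed with 50 mM Tris-HCl pH 7.4, then counted.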

[5] = molecular target: T4, Endothelin receptor type B (Homo sapiens, UniProt P24530); assay: Binding affinity at human Endothelin B receptor
T4 sequence (P24530 whole entry): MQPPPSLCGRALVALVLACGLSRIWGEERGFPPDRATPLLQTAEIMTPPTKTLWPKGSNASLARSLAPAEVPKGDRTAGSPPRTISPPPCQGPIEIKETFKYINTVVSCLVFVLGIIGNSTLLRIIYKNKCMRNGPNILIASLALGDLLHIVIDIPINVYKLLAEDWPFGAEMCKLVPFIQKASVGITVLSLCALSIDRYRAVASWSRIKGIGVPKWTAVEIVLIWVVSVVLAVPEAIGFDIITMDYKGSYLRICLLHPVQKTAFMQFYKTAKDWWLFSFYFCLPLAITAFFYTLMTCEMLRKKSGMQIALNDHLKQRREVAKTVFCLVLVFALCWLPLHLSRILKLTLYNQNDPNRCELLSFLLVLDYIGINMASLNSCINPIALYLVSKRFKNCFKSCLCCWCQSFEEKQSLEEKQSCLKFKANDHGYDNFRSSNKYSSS
How it was run: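 Membranes from CHO cells expressing human ETB receptor were incubated with [125I]ET-3 (25 pM as added) and the test compound at various concentrations for 60 min at 37 °C. Buffer was HEPES (20 mM)-buffered Hank's solution with protease inhibitors. Samples were filtered on PEI-presoaked glass-fibre filters, washed with 50 mM Tris-HCl pH 7.4 and counted. Nonspecific binding was taken with 0.1 µM ET-3.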

`CCCCOC1=C(C(=O)O)C(c2ccc3c(c2)OCO3)Oc2ccc(OCCCC)cc21` (stereo unspecified) gave an IC50 (Endothelin-1 receptor [1]) of 3 nM, a Ratio [2] of 160 and an IC50 [3] of 470 nM.
`CCCOc1ccc2c(c1)C(c1ccc(OC)cc1)=C(C(=O)O)C(c1ccc3c(c1)OCO3)O2` (stereo unspecified) gave an IC50 (Endothelin-1 receptor [1]) of 4.4 nM, a Ratio [2] of 50 and an IC50 [3] of 220 nM.
For `CC(C)Oc1ccc2c(c1)C=C(C(=O)O)[C@@H](c1ccc3c(c1)OCO3)O2`, the IC50 (Endothelin-1 receptor [1]) was 240 nM, the Ratio [2] was 220 and the IC50 [3] was 52000 nM.
Work on `COc1ccc(C2=C(C(=O)O)[C@@H](c3ccc4c(c3)OCO4)Oc3ccc(OC(C)C)cc32)cc1` yielded an IC50 (Endothelin-1 receptor [1]) of 0.19 nM, an IC50 (Endothelin-1 receptor [4]) of 0.45 nM and an IC50 [5] of 200 nM. The IC50 [3] was 120 nM.
`CCCCOC1=C(C(=O)O)C(c2ccc3c(c2)OCO3)Oc2ccc(OCC)cc21` (stereo unspecified) showed an IC50 (Endothelin-1 receptor [1]) of 4.2 nM, a Ratio [2] of 380 and an IC50 [3] of 1600 nM.
With `COc1ccc(C2=C(C(=O)O)C(c3ccc4c(c3)OCO4)Oc3ccc(OC(C)CO)cc32)cc1` (stereo unspecified) the IC50 (Endothelin-1 receptor [1]) was 2.8 nM, the Ratio [2] was 61 and the IC50 [3] was 170 nM.
Work on `COc1ccc(C2=C(C(=O)O)C(c3ccc4c(c3)OCO4)Oc3ccc(OCc4ccccc4)cc32)cc1` (stereo unspecified) yielded an IC50 (Endothelin-1 receptor [1]) of 62 nM, a Ratio [2] of 13 and an IC50 [3] of 790 nM.
`CCCCOC1=C(C(=O)O)C(c2ccc3c(c2)OCO3)Oc2ccc(OC)cc21` (stereo unspecified) gave an IC50 (Endothelin-1 receptor [1]) of 250 nM, a Ratio [2] of 9.2 and an IC50 [3] of 2300 nM.
`CCCOc1cccc2c1C(c1ccc(OC)cc1)=C(C(=O)O)C(c1ccc3c(c1)OCO3)O2` (stereo unspecified) showed an IC50 (Endothelin-1 receptor [1]) of 1200 nM, a Ratio [2] of 1.5 and an IC50 [3] of 1800 nM.
In the case of `COc1ccc(C2=C(C(=O)O)C(c3ccc4c(c3)OCO4)Oc3ccc(OC)cc32)cc1` (stereo unspecified), the IC50 (Endothelin-1 receptor [1]) is reported as 74 nM, the Ratio [2] is reported as 7.3 and the IC50 [3] is reported as 540 nM.
